Here are results for eight compounds from ChEMBL document CHEMBL3774386, “Synthesis and structure activity relationship investigation of triazolo[1,5-a]pyrimidines as CB2 cannabinoid receptor inverse agonists” (Eur J Med Chem, 2016).

Bounds are passed on as bounds.

T1 sequence (P34972 whole entry): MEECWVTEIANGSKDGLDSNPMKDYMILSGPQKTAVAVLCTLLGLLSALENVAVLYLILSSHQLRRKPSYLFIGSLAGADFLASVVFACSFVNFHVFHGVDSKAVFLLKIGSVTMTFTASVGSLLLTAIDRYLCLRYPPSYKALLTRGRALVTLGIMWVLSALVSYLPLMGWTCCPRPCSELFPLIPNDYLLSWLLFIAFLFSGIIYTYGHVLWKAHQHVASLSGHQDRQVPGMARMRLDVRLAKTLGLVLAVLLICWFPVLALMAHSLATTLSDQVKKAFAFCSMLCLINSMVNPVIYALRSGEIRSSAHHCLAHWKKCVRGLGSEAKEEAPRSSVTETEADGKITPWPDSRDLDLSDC

In one test the target is T1, Cannabinoid receptor 2 (Homo sapiens, UniProt P34972). Description: Inverse agonist activity at human CB2 receptor transfected in CHO cells assessed as increase in forksolin stimulated cAMP production by scintillation counting analysis. It is filed as functional, cell-based. The method in brief:
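Human CB2-transfected CHO cells detached with trypsin, 1 × 10^6 cells/assay, with forskolin and compound over a concentration curve. cAMP measured by [3H]-cAMP competition: 150 min at 4 °C, charcoal, centrifugation, supernatant counted. Expressed as % increase of forskolin-stimulated cAMP and fitted for EC50; three independent experiments in duplicate.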
A general note: cAMP levels reflect the balance of adenylyl cyclase and phosphodiesterase activity.
For orientation: EC50 means the concentration that produces a half-maximal response. With `CCCCCn1cc(C(=O)NC2CCCCC2)c(=O)n2nc(-c3ccccc3)nc12`, the EC50 was found to be 0.756 µM.

With `CCCCCn1cc(C(=O)NC23CC4CC(CC(C4)C2)C3)c(=O)n2nc(-c3ccco3)nc12`, the EC50 was 0.771 µM.

Turning to `CCCCCn1cc(C(=O)NC23CC4CC(CC(C4)C2)C3)c(=O)n2nc(-c3ccccc3)nc12`, the EC50 amounted to 0.161 µM.

In the case of `CCCCCn1cc(C(=O)NC23CC4CC(CC(C4)C2)C3)c(=O)n2nc(C)nc12`, the 50% effective concentration (EC50) was found to be 2.08 µM.

For the compound `CCCCCn1cc(C(=O)NC23CC4CC(CC(C4)C2)C3)c(=O)n2nc(SC)nc12`, the EC50 came to 0.494 µM.

On to `CCCCCn1cc(C(=O)NC2CCCCC2)c(=O)n2nc(-c3ccc(C)cc3)nc12`, for which the concentration giving a half-maximal response (EC50) turned out to be 0.464 µM.

As for `CCCCCn1cc(C(=O)NC23CC4CC(CC(C4)C2)C3)c(=O)n2nc(N(C)Cc3ccccc3)nc12`, the EC50 is 0.453 µM.

Take `CCCCCn1cc(C(=O)NC23CC4CC(C)(CC(C)(C4)C2)C3)c(=O)n2nc(-c3ccccc3)nc12`: the EC50 stood at 0.489 µM.

For a further test, the target named is Cannabinoid receptor 1 (Homo sapiens, UniProt P21554). Put plainly: Displacement of [3H]CP-55,940 from human CB1 receptor expressed in CHO cell membranes after 90 mins by scintillation counting analysis. For orientation: Displacement assays read how much labelled ligand stays bound in the presence of the test substance.
Chain of Cannabinoid receptor 1 (P21554 whole entry): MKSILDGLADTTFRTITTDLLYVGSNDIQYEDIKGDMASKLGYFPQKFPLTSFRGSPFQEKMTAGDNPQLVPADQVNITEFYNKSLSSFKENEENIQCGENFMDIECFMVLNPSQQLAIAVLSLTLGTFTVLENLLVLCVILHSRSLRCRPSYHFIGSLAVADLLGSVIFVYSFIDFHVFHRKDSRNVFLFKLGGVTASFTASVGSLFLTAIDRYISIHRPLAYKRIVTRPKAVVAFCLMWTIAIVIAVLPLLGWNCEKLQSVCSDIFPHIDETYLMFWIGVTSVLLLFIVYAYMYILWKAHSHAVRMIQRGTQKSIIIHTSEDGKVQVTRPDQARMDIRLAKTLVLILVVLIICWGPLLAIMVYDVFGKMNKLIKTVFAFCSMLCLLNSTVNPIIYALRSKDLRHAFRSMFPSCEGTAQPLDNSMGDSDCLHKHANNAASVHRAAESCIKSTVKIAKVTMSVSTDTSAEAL
One may read the Ki as the equilibrium dissociation constant of an inhibitor or competing ligand from its target. The low end stands for a stronger hold on the target, the high end for a looser hold on the target. `CCCCCn1cc(C(=O)NC2CCCCC2)c(=O)n2nc(-c3ccccc3)nc12` had a Ki of 3.21 µM.

Take `CCCCCn1cc(C(=O)NC23CC4CC(CC(C4)C2)C3)c(=O)n2nc(-c3ccco3)nc12`: the Ki was found to be 1.17 µM.

Take `CCCCCn1cc(C(=O)NC23CC4CC(CC(C4)C2)C3)c(=O)n2nc(C)nc12`: the Ki is 0.471 µM.

`CCCCCn1cc(C(=O)NC23CC4CC(CC(C4)C2)C3)c(=O)n2nc(SC)nc12` showed a Ki of over 10 µM.

Consider `CCCCCn1cc(C(=O)NC2CCCCC2)c(=O)n2nc(-c3ccc(C)cc3)nc12`, for which the Ki was over 10 µM.

Compound `CCCCCn1cc(C(=O)NC23CC4CC(CC(C4)C2)C3)c(=O)n2nc(N(C)Cc3ccccc3)nc12` showed a Ki of over 10 µM.

As for `CCCCCn1cc(C(=O)NC23CC4CC(C)(CC(C)(C4)C2)C3)c(=O)n2nc(-c3ccccc3)nc12`, affinity was put at a Ki of 0.653 µM.

For a further test, the system named is CHO. Put plainly: Selectivity ratio of Ki for human CB1 receptor expressed in CHO cell membranes to Ki for human CB2 receptor expressed in CHO cell membranes. It is filed as cell-based. An outline of the steps:
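CHO membranes with human CB1 or CB2 in 50 mM Tris-HCl, 0.5% BSA, pH 7.4, 5 mM MgCl2, with 1 mM (CB1) or 2.5 mM (CB2) EDTA. Competition against 0.5 nM [3H]CP-55,940 at 30 °C for 90 min (CB1) or 60 min (CB2). GF/C filtration, scintillation counting. Ki from IC50 by Cheng–Prusoff; mean ± SEM, n = 4.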
With `CCCCCn1cc(C(=O)NC2CCCCC2)c(=O)n2nc(-c3ccccc3)nc12`, the Ratio Ki came to 75.

`CCCCCn1cc(C(=O)NC23CC4CC(CC(C4)C2)C3)c(=O)n2nc(-c3ccco3)nc12`: the Ratio Ki was found to be 26.

For `CCCCCn1cc(C(=O)NC23CC4CC(CC(C4)C2)C3)c(=O)n2nc(-c3ccccc3)nc12`, the Ratio Ki was 146.

As to `CCCCCn1cc(C(=O)NC23CC4CC(CC(C4)C2)C3)c(=O)n2nc(C)nc12`, the Ratio Ki is 1.

For `CCCCCn1cc(C(=O)NC23CC4CC(CC(C4)C2)C3)c(=O)n2nc(SC)nc12`, the Ratio Ki is over 213.

Consider `CCCCCn1cc(C(=O)NC2CCCCC2)c(=O)n2nc(-c3ccc(C)cc3)nc12`, for which the Ratio Ki is over 323.

For `CCCCCn1cc(C(=O)NC23CC4CC(CC(C4)C2)C3)c(=O)n2nc(N(C)Cc3ccccc3)nc12`, the Ratio Ki is over 476.

As for `CCCCCn1cc(C(=O)NC23CC4CC(C)(CC(C)(C4)C2)C3)c(=O)n2nc(-c3ccccc3)nc12`, the Ratio Ki is 77.

The next test deals with T1, Cannabinoid receptor 2. Put plainly: Displacement of [3H]CP-55,940 from human CB2 receptor expressed in CHO cell membranes after 60 mins by scintillation counting analysis.
`CCCCCn1cc(C(=O)NC2CCCCC2)c(=O)n2nc(-c3ccccc3)nc12` showed a Ki of 0.043 µM.

With `CCCCCn1cc(C(=O)NC23CC4CC(CC(C4)C2)C3)c(=O)n2nc(-c3ccco3)nc12`, affinity was put at a Ki of 0.045 µM. This Ki and that of the compound before are within 1.5-fold of each other.

On to `CCCCCn1cc(C(=O)NC23CC4CC(CC(C4)C2)C3)c(=O)n2nc(C)nc12`, for which the inhibition constant (Ki) was determined as 0.383 µM.

`CCCCCn1cc(C(=O)NC23CC4CC(CC(C4)C2)C3)c(=O)n2nc(SC)nc12`: the Ki came to 0.047 µM. Compared with the last compound, the Ki is about 8.1-fold lower.

The compound `CCCCCn1cc(C(=O)NC2CCCCC2)c(=O)n2nc(-c3ccc(C)cc3)nc12` displayed a Ki of 0.031 µM.

Turning to `CCCCCn1cc(C(=O)NC23CC4CC(CC(C4)C2)C3)c(=O)n2nc(N(C)Cc3ccccc3)nc12`, the Ki is 0.021 µM.

Regarding `CCCCCn1cc(C(=O)NC23CC4CC(C)(CC(C)(C4)C2)C3)c(=O)n2nc(-c3ccccc3)nc12`, the affinity corresponds to a Ki of 0.0084 µM.

The target in a further test is T1, Cannabinoid receptor 2. Put plainly: Inverse agonist activity at human CB2 receptor transfected in CHO cells assessed as increase in forksolin stimulated cAMP production at 10 uM by scintillation counting analysis relative to control. It is filed as functional, cell-based.
The Emax is the greatest response seen or fitted, relative to the assay's reference. With `CCCCCn1cc(C(=O)NC2CCCCC2)c(=O)n2nc(-c3ccccc3)nc12`, the Emax amounted to 132%.

With `CCCCCn1cc(C(=O)NC23CC4CC(CC(C4)C2)C3)c(=O)n2nc(-c3ccco3)nc12`, the Emax is 132%.

For the compound `CCCCCn1cc(C(=O)NC23CC4CC(CC(C4)C2)C3)c(=O)n2nc(-c3ccccc3)nc12`, the Emax came out at 132%.

As to `CCCCCn1cc(C(=O)NC23CC4CC(CC(C4)C2)C3)c(=O)n2nc(C)nc12`, the maximal response (Emax) was 132%.

As to `CCCCCn1cc(C(=O)NC23CC4CC(CC(C4)C2)C3)c(=O)n2nc(SC)nc12`, the Emax stood at 132%.

For the compound `CCCCCn1cc(C(=O)NC2CCCCC2)c(=O)n2nc(-c3ccc(C)cc3)nc12`, the Emax was 132%.

`CCCCCn1cc(C(=O)NC23CC4CC(CC(C4)C2)C3)c(=O)n2nc(N(C)Cc3ccccc3)nc12`: the Emax turned out to be 132%.

Regarding `CCCCCn1cc(C(=O)NC23CC4CC(C)(CC(C)(C4)C2)C3)c(=O)n2nc(-c3ccccc3)nc12`, the Emax was determined as 243%.

For a further test, the target named is T1, Cannabinoid receptor 2. Put plainly: Inverse agonist activity at human CB2 receptor transfected in CHO cells assessed as increase in forksolin stimulated cAMP production at 1 uM by scintillation counting analysis relative to control. It is filed as functional, cell-based.
In the case of `CCCCCn1cc(C(=O)NC2CCCCC2)c(=O)n2nc(-c3ccccc3)nc12`, the maximal response (Emax) amounted to 53%.

Turning to `CCCCCn1cc(C(=O)NC23CC4CC(CC(C4)C2)C3)c(=O)n2nc(-c3ccco3)nc12`, the Emax worked out at 53%.

Turning to `CCCCCn1cc(C(=O)NC23CC4CC(CC(C4)C2)C3)c(=O)n2nc(-c3ccccc3)nc12`, the Emax worked out at 53%.

With `CCCCCn1cc(C(=O)NC23CC4CC(CC(C4)C2)C3)c(=O)n2nc(C)nc12`, the Emax came out at 53%.

As to `CCCCCn1cc(C(=O)NC23CC4CC(CC(C4)C2)C3)c(=O)n2nc(SC)nc12`, the Emax was found to be 53%.

Turning to `CCCCCn1cc(C(=O)NC2CCCCC2)c(=O)n2nc(-c3ccc(C)cc3)nc12`, the Emax worked out at 53%.

`CCCCCn1cc(C(=O)NC23CC4CC(CC(C4)C2)C3)c(=O)n2nc(N(C)Cc3ccccc3)nc12`: the Emax stood at 53%.

A further test addresses T1, Cannabinoid receptor 2. Description: Antagonist activity at human CB2 receptor transfected in CHO cells assessed as inhibition of WIN 55,212-2 mediated suppression of forksolin induced cAMP production by scintillation counting analysis. It is filed as functional, cell-based. An outline of the steps: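 Human CB2-transfected CHO cells, 1 × 10^6 cells/assay, forskolin-stimulated, with WIN 55,212-2 (20 nM) plus compound over a concentration range. cAMP read by [3H]-cAMP competition: 150 min at 4 °C, charcoal separation, scintillation counting. IC50 derived from reversal of the WIN 55,212-2 inhibition; mean ± SEM of three experiments in duplicate.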
What is called IC50 is the concentration at which inhibition is half-maximal. `CCCCCn1cc(C(=O)NC2CCCCC2)c(=O)n2nc(-c3ccccc3)nc12`: the IC50 amounted to 0.111 µM.

With `CCCCCn1cc(C(=O)NC23CC4CC(CC(C4)C2)C3)c(=O)n2nc(-c3ccco3)nc12`, the IC50 was 0.124 µM.

As for `CCCCCn1cc(C(=O)NC23CC4CC(CC(C4)C2)C3)c(=O)n2nc(-c3ccccc3)nc12`, the IC50 is 0.0086 µM.

As to `CCCCCn1cc(C(=O)NC23CC4CC(CC(C4)C2)C3)c(=O)n2nc(C)nc12`, the IC50 came out at 0.865 µM.

With `CCCCCn1cc(C(=O)NC23CC4CC(CC(C4)C2)C3)c(=O)n2nc(SC)nc12`, the half-inhibitory concentration (IC50) was 0.139 µM.

Take `CCCCCn1cc(C(=O)NC2CCCCC2)c(=O)n2nc(-c3ccc(C)cc3)nc12`: the IC50 stood at 0.079 µM.

For the compound `CCCCCn1cc(C(=O)NC23CC4CC(CC(C4)C2)C3)c(=O)n2nc(N(C)Cc3ccccc3)nc12`, the half-maximal inhibitory concentration (IC50) is 0.029 µM.

In the case of `CCCCCn1cc(C(=O)NC23CC4CC(C)(CC(C)(C4)C2)C3)c(=O)n2nc(-c3ccccc3)nc12`, the 50% inhibitory concentration (IC50) stood at 0.0184 µM.
